Source: ChEMBL document CHEMBL4011638, “Semisynthetic Flavone-Derived Antimicrobials with Therapeutic Potential against Methicillin-Resistant Staphylococcus aureus (MRSA)” (J Med Chem, 2017)
≈ marks a conversion by molar mass, not a printed value. Calls of active or inactive are those of the source. The calls are words filed in the database; no cut-off is given here.

Experiments:
[1] = Cytotoxicity against human Corneal fibroblasts assessed cell viability at 80 uM after 24 hrs by Cell Titer-Glo luminescent assay; format: cell-based, Corneal fibroblast; conditions: read-out: Activity
How it was run: (§1)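 ATP luminescence viability in human corneal fibroblasts, ~10000 cells per well, duplicate wells. After 24 h exposure the plate is equilibrated 0.5 h at 22 °C before Cell Titer-Glo addition and luminescence read. 1% Triton X-100 serves as positive control, medium-treated cells as negative control. Biological replicates.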

[2] = Cytotoxicity in human Corneal fibroblasts assessed as LDH release at 30 uM after 24 hrs; format: cell-based; conditions: corneal fibroblast
How it was run: (§2)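 Human corneal fibroblasts are exposed to test samples for 24 h, and cytotoxicity is read as LDH leakage into the medium. Biological replicates.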

Staphylococcus aureus [3] = test: Antibacterial activity against methicillin-resistant Staphylococcus aureus BAA-38 after 24 hrs by broth microdilution method; format: functional; conditions: BAA-38, 24 h
How it was run: (§3)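 Broth microdilution per CLSI in cation-adjusted Mueller−Hinton broth, in tubes. Compounds dissolved in H2O or DMF, then diluted in PBS to 1000 μg/mL stocks. Serial 2-fold dilutions were made, with final DMF 2.5%. Organisms were grown on TSA at 35 °C for 20 h and adjusted to ~5× 10^5 CFU/mL. Tubes were incubated at 35 °C for 24 h. MIC was the lowest concentration with no visible growth versus control. Biological replicates.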

Bacillus cereus = test: Antibacterial activity against Bacillus cereus ATCC 11778 after 24 hrs by broth microdilution method; format: functional; conditions: ATCC 11778, 24 h
How it was run: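 MIC by CLSI broth microdilution in cation-adjusted Mueller–Hinton broth, tubes. Compounds in H2O or DMF, diluted in PBS to 1000 μg/mL stocks, then serial 2-fold dilutions (final DMF 2.5%). Inoculum ~5×10^5 CFU/mL from TSA plates grown 35 °C 20 h. Incubation 35 °C 24 h; MIC = no visible growth vs control. Biological replicates.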

Staphylococcus aureus [4] = test: Bactericidal activity against methicillin-resistant Staphylococcus aureus DM21455 assessed as log reduction in bacterial count at 4 times MIC up to 30 mins by time kill assay; format: functional
How it was run: (§4)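 Time-kill. Starting inoculum 10^5−10^6 CFU/mL, exposed to 0.5×, 1×, 2× and 4× MIC at 35 °C. Colonies were counted after 24 h at 35 °C and CFU/mL calculated. Biological replicates.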

Staphylococcus aureus [5] = test: Antibacterial activity against methicillin-resistant Staphylococcus aureus ATCC 700699 infected in C57BL6 mouse corneas assessed as log reduction in bacterial burden at 0.5 % dosed at 1 day post infection administered 5 times daily for 3 days; format: functional
How it was run: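 C57BL6 mice, 6−8 weeks old, 20−30 g, anesthetized with ketamine/xylazine; four per group. Three 1 mm scratches were made on the right cornea and 10 μL of a 6 × 10^8 CFU/mL MRSA ATCC 700699 suspension was applied. From day 1 post infection, agents in PBS (12 mM, pH 7.2) were given topically 5 times daily for 3 days; PBS alone as control. Corneas were homogenized in 0.9% NaCl with 0.25% BSA and plated on TSA for 48 h at 35 °C.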

[6] = Cytotoxicity against human Corneal fibroblasts assessed cell viability at 100 uM after 24 hrs by Cell Titer-Glo luminescent assay; format: cell-based, Corneal fibroblast; conditions: read-out: Activity; how it was run: as §1
[7] = Cytotoxicity in human Corneal fibroblasts assessed as LDH release at 50 uM after 24 hrs; format: cell-based; conditions: corneal fibroblast; how it was run: as §2
Staphylococcus aureus [8] = test: Antibacterial activity against methicillin-sensitive Staphylococcus aureus ATCC 6538 after 24 hrs by broth microdilution method; format: functional; conditions: ATCC 6538, 24 h; how it was run: as §3
Staphylococcus aureus [9] = test: Antibacterial activity against methicillin-resistant Staphylococcus aureus DB57964 after 24 hrs by broth microdilution method; format: functional; conditions: DB57964, 24 h; how it was run: as §3
Staphylococcus aureus [10] = test: Antibacterial activity against methicillin-sensitive Staphylococcus aureus DM4299 after 24 hrs by broth microdilution method; format: functional; conditions: DM4299, 24 h; how it was run: as §3
[11] = Cytotoxicity against human Corneal fibroblasts assessed cell viability at 50 uM after 24 hrs by Cell Titer-Glo luminescent assay; format: cell-based, Corneal fibroblast; conditions: read-out: Activity; how it was run: as §1
[12] = Cytotoxicity in human Corneal fibroblasts assessed as LDH release at 10 uM after 24 hrs; format: cell-based; conditions: corneal fibroblast; how it was run: as §2
Staphylococcus aureus [13] = test: Bactericidal activity against methicillin-resistant Staphylococcus aureus DM9808R assessed as log reduction in bacterial count up to 4 hrs by time kill assay; format: functional; how it was run: as §4
Staphylococcus aureus [14] = test: Antibacterial activity against methicillin-sensitive Staphylococcus aureus ATCC 29737 after 24 hrs by broth microdilution method; format: functional; conditions: ATCC 29737, 24 h; how it was run: as §3
Staphylococcus aureus [15] = test: Antibacterial activity against methicillin-resistant Staphylococcus aureus DM 9808R after 24 hrs by broth microdilution method; format: functional; how it was run: as §3
Staphylococcus aureus [16] = test: Bactericidal activity against methicillin-resistant Staphylococcus aureus DM9808R assessed as log reduction in bacterial count at 4 times MIC up to 2 hrs by time kill assay; format: functional; how it was run: as §4
Staphylococcus aureus [17] = test: Antibacterial activity against methicillin-resistant Staphylococcus aureus DB68004 after 24 hrs by broth microdilution method; format: functional; conditions: DB68004, 24 h; how it was run: as §3
Staphylococcus aureus [18] = test: Antibacterial activity against methicillin-resistant Staphylococcus aureus DB6506 after 24 hrs by broth microdilution method; format: functional; conditions: DB6506, 24 h; how it was run: as §3
Staphylococcus aureus [19] = test: Antibacterial activity against methicillin-resistant Staphylococcus aureus ATCC 700699 after 24 hrs by broth microdilution method; format: functional; conditions: ATCC 700699, 24 h; how it was run: as §3
Staphylococcus aureus [20] = test: Antibacterial activity against Staphylococcus aureus ATCC 29213 after 17 passages; format: functional
Staphylococcus aureus [21] = test: Bactericidal activity against methicillin-resistant Staphylococcus aureus DM9808R assessed as log reduction in bacterial count at 2 times MIC up to 2 hrs by time kill assay; format: functional; how it was run: as §4
Staphylococcus aureus [22] = test: Antibacterial activity against methicillin-sensitive Staphylococcus aureus ATCC 29213 after 24 hrs by broth microdilution method; format: functional; conditions: ATCC 29213, 24 h; how it was run: as §3
Lipid bilayer = test: Membrane permeabilization activity in DOPE/DOPG large unilamellar liposomes assessed as leakage of calcein at 1:4 compound to lipid ratio by fluorescence assay
How it was run: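 Calcein-loaded 100 nm LUVs of DOPE/DOPG (3:1, w/w), made by film hydration in 80 mM calcein, 100 mM NaCl, 50 mM HEPES, 0.3 mM EDTA, pH 7.4. Liposomes 50 μM, 0.5% DMF, room temperature. Read at ex 490/em 520 nm every 2 min for 30 cycles. % leakage normalized to 0.1% Triton X-100 (100%) and 0.5% DMF (0%). Biological replicates.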

Staphylococcus aureus [23] = test: Bactericidal activity against methicillin-resistant Staphylococcus aureus DM21455 up to 4 hrs by time kill assay; format: functional; how it was run: as §4
Staphylococcus aureus [24] = test: Antibacterial activity against methicillin-sensitive Staphylococcus aureus DM4583R after 24 hrs by broth microdilution method; format: functional; how it was run: as §3
Staphylococcus aureus [25] = test: Antibacterial activity against methicillin-resistant Staphylococcus aureus DM 21455 after 24 hrs by broth microdilution method; format: functional; conditions: DM 21455, 24 h; how it was run: as §3
Staphylococcus aureus [26] = test: Bactericidal activity against methicillin-resistant Staphylococcus aureus DM21455 assessed as log reduction in bacterial count at 2 times MIC up to 30 mins by time kill assay; format: functional; how it was run: as §4
Staphylococcus aureus [27] = test: Antibacterial activity against methicillin-resistant Staphylococcus aureus ATCC 43300 after 24 hrs by broth microdilution method; format: functional; conditions: ATCC 43300, 24 h; how it was run: as §3
Staphylococcus aureus [28] = test: Antibacterial activity against methicillin-sensitive Staphylococcus aureus DM4400R after 24 hrs by broth microdilution method; format: functional; how it was run: as §3

## COC(=O)[C@H](CCCNC(=N)N)NC(=O)COc1cc(O)c2c(=O)c(OCC(=O)N[C@@H](CCCNC(=N)N)C(=O)OC)c(-c3ccc(OC)cc3)oc2c1CC=C(C)C
[1]
  viability at 24 h, 80 µM: 69.3%
[2]
  Activity: -2.3%
Staphylococcus aureus [3]
  MIC: 3.13 µg/mL (≈ 3.79 µM)
Bacillus cereus
  MIC: 3.8 µM (≈ 3.13 µg/mL)
Staphylococcus aureus [4]
  Activity: 3 deltalog10CFU/ml
Staphylococcus aureus [5]
  Activity: 2.95 deltalog10CFU/ml
[6]
  viability at 24 h, 100 µM: 57.7%
[7]
  Activity: 0.05%
Staphylococcus aureus [8]
  MIC: 1.56 µg/mL (≈ 1.89 µM)
Staphylococcus aureus [9]
  MIC: 3.13 µg/mL (≈ 3.79 µM)
Staphylococcus aureus [10]
  MIC: 3.13 µg/mL (≈ 3.79 µM)
[11]
  viability at 24 h, 50 µM: 97.7%
[12]
  Activity: -1.52%
Staphylococcus aureus [13]
  Activity: Active
Staphylococcus aureus [14]
  MIC: 1.56 µg/mL (≈ 1.89 µM)
Staphylococcus aureus [15]
  MIC: 3.8 µM (≈ 3.13 µg/mL)
Staphylococcus aureus [16]
  Activity: 3 deltalog10CFU/ml
Staphylococcus aureus [17]
  MIC: 3.13 µg/mL (≈ 3.79 µM)
Staphylococcus aureus [18]
  MIC: 3.13 µg/mL (≈ 3.79 µM)
Staphylococcus aureus [19]
  MIC: 3.13 µg/mL (≈ 3.79 µM)
Staphylococcus aureus [20]
  Activity: Active
Staphylococcus aureus [21]
  Activity: 3 deltalog10CFU/ml
Staphylococcus aureus [22]
  MIC: 3.13 µg/mL (≈ 3.79 µM)
Lipid bilayer
  Activity: 46%
Staphylococcus aureus [23]
  Activity: Dose-dependent effect
Staphylococcus aureus [24]
  MIC: 1.56 µg/mL (≈ 1.89 µM)
Staphylococcus aureus [25]
  MIC: 1.9 µM (≈ 1.57 µg/mL)
Staphylococcus aureus [26]
  Activity: 3 deltalog10CFU/ml
Staphylococcus aureus [27]
  MIC: 1.56 µg/mL (≈ 1.89 µM)
Staphylococcus aureus [28]
  MIC: 3.13 µg/mL (≈ 3.79 µM)
